From publication PMC3078945 (Clinical cancer research : an official journal of the …, 2011)
“Also recorded” adds a separate entry of the source. Like-named read-outs stand apart in the source and are kept apart here.

Key:
[1] = target: Protein Kinase C; conditions: PKC; cited from earlier work
[2] = cited from earlier work
[3] = cited from earlier work; remark: listed apart in the source
[4] = Safingol plasma pharmacokinetics in the phase I trial; type: in vivo, human; conditions: for dose dependence of safingol PK parameters (Cmax, AUC): safingol 60–930 mg/m^2
Method in brief: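 Safingol was an egg-phospholipid/dextrose/lactic acid emulsion diluted to 1 mg/ml in saline and infused IV over 60–120 min at 60–930 mg/m2. […] Assay was HPLC-MS/MS with non-compartmental analysis.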

[5] = system: patients with advanced solid tumors; conditions: for AST/ALT G2 (number of patients) / Fatigue G4 (number of patients) / Hyponatremia G2 (number of patients) / Hyponatremia G3 (number of patients) / Hyponatremia G4 (number of patients) / Lymphopenia G2 (number of patients) / Lymphopenia G3 (number of patients) / Lymphopenia G4 (number of patients) / Nausea/vomiting G2 (number of patients) / Nausea/vomiting G3 (number of patients): cycle 1
[6] = system: advanced solid tumors; experiment: Antitumor activity; type: in vivo, human
[7] = system: mice; conditions: mouse, in vivo; cited from earlier work
[8] = system: patients; conditions: cited from earlier work
[9] = system: xenograft; conditions: cited from earlier work
[10] = system: sphingosine-1-phophate (S1P) levels; experiment: Pharmacodynamics: plasma S1P levels after safingol; type: in vivo, human; conditions: for effect on S1P in plasma: across dose cohorts
Method in brief: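 Levels 1 h and 4 h after safingol were normalized to pre-treatment levels, with patients grouped by dose cohort. Values are cohort means with standard error.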

[11] = target: sphingosine kinase 1 (SphK); conditions: cited from earlier work
[12] = system: solid tumor cells; conditions: safingol alone; cited from earlier work
[13] = cohorts 8–10, safingol 750–930 mg/m^2
[14] = cohort 1 (safingol 60, cisplatin 75 mg/m^2), N=4
[15] = cohort 2 (safingol 120, cisplatin 75 mg/m^2), N=3
[16] = cohort 3 (safingol 240, cisplatin 75 mg/m^2), N=3
[17] = cohort 4 (safingol 240, cisplatin 60 mg/m^2), N=6
[18] = cohort 5 (safingol 360, cisplatin 60 mg/m^2), N=3
[19] = cohort 6 (safingol 480, cisplatin 60 mg/m^2), N=3
[20] = cohort 7 (safingol 600, cisplatin 60 mg/m^2), N=3
[21] = cohort 8 (safingol 750, cisplatin 60 mg/m^2), N=6
[22] = cohort 9 (safingol 930, cisplatin 60 mg/m^2), N=6
[23] = cohort 10 (safingol 840, cisplatin 60 mg/m^2), N=6
[24] = safingol + cisplatin, 6 patients
[25] = safingol + cisplatin, 37 patients evaluable

CCCCCCCCCCCCCCC[C@H](O)[C@@H](N)CO [Safingol, (2S,3S)-2-amino-1,3-octadecanediol]
Ki [1]: 33 µM | pharmacokinetic interaction with doxorubicin ([2]; phase I study with doxorubicin): No significant pharmacokinetic interaction | Cmax ([2]; read-out: mean Cmax, safingol 60 mg/m^2, study of safingol and doxorubicin): 1300 nM | effect on in vitro antitumor effect of doxorubicin, cisplatin and mitomycin C [3]: increases the in vitro antitumor effect | pharmacokinetic interaction of safingol with cisplatin (day 1 vs day 8) ([4]; cohorts 1–7, listed as S): no significant interaction | duration of safingol concentration over 20 µM [4, 13]: < 1 h | time safingol levels of at least 5 µM persist after treatment [4, 13]: at least 4 hours | AUC ([4]; human, plasma, intravenous, Mean day 1 safingol AUC, safingol 600 – 930 mg/m^2): 102 to 110 µM·h | Cmax ([4]; human, plasma, intravenous, Mean day 1 safingol Cmax, safingol 600 – 930 mg/m^2): 23900 to 26800 nM | increase in AUC per 100 mg/m^2 increase in safingol dose ([4]; on average): 10 µM·h | increase in Cmax per 100 mg/m^2 increase in safingol dose ([4]; on average): 3000 nM | dose dependence of safingol PK parameters (Cmax, AUC) [4]: increased in a linear and dose-proportional manner; also recorded: increased linearly with dose | dose dependence of safingol PK parameters (Cmax, AUC) ([4]; listed as S): linear throughout the dose range | upper limit of the 95% posterior interval of DLT rate ([5]; MTD cohort): 40% | DLT rate for the MTD cohort ([5]; cohort 10, 1/6): 17% | hemolysis ([5]; current study, careful monitoring): no hemolysis was observed in any patient | AST/ALT G2 (number of patients) [5, 14]: 0 | Fatigue G4 (number of patients) [5, 14]: 0 | Hyponatremia G2 (number of patients) [5, 14]: 0 | Hyponatremia G3 (number of patients) [5, 14]: 1 | Hyponatremia G4 (number of patients) [5, 14]: 0 | Lymphopenia G2 (number of patients) [5, 14]: 0 | Lymphopenia G3 (number of patients) [5, 14]: 1 | Lymphopenia G4 (number of patients) [5, 14]: 0 | Nausea/vomiting G2 (number of patients) [5, 14]: 0 | Nausea/vomiting G3 (number of patients) [5, 14]: 0 | AST/ALT G2 (number of patients) [5, 15]: 0 | Fatigue G4 (number of patients) [5, 15]: 0 | Hyponatremia G2 (number of patients) [5, 15]: 0 | Hyponatremia G3 (number of patients) [5, 15]: 0 | Hyponatremia G4 (number of patients) [5, 15]: 0 | Lymphopenia G2 (number of patients) [5, 15]: 0 | Lymphopenia G3 (number of patients) [5, 15]: 1 | Lymphopenia G4 (number of patients) [5, 15]: 0 | Nausea/vomiting G2 (number of patients) [5, 15]: 1 | Nausea/vomiting G3 (number of patients) [5, 15]: 0 | AST/ALT G2 (number of patients) [5, 16]: 0 | Fatigue G4 (number of patients) [5, 16]: 0 | Hyponatremia G2 (number of patients) [5, 16]: 0 | Hyponatremia G3 (number of patients) [5, 16]: 1 | Hyponatremia G4 (number of patients) [5, 16]: 0 | Lymphopenia G2 (number of patients) [5, 16]: 0 | Lymphopenia G3 (number of patients) [5, 16]: 0 | Lymphopenia G4 (number of patients) [5, 16]: 0 | Nausea/vomiting G2 (number of patients) [5, 16]: 3 | Nausea/vomiting G3 (number of patients) [5, 16]: 0 | AST/ALT G2 (number of patients) [5, 17]: 1 | Fatigue G4 (number of patients) [5, 17]: 0 | Hyponatremia G2 (number of patients) [5, 17]: 0 | Hyponatremia G3 (number of patients) [5, 17]: 0 | Hyponatremia G4 (number of patients) [5, 17]: 0 | Lymphopenia G2 (number of patients) [5, 17]: 0 | Lymphopenia G3 (number of patients) [5, 17]: 3 | Lymphopenia G4 (number of patients) [5, 17]: 0 | Nausea/vomiting G2 (number of patients) [5, 17]: 0 | Nausea/vomiting G3 (number of patients) [5, 17]: 0 | AST/ALT G2 (number of patients) [5, 18]: 1 | Fatigue G4 (number of patients) [5, 18]: 0 | Hyponatremia G2 (number of patients) [5, 18]: 0 | Hyponatremia G3 (number of patients) [5, 18]: 0 | Hyponatremia G4 (number of patients) [5, 18]: 0 | Lymphopenia G2 (number of patients) [5, 18]: 0 | Lymphopenia G3 (number of patients) [5, 18]: 1 | Lymphopenia G4 (number of patients) [5, 18]: 0 | Nausea/vomiting G2 (number of patients) [5, 18]: 0 | Nausea/vomiting G3 (number of patients) [5, 18]: 0 | AST/ALT G2 (number of patients) [5, 19]: 0 | Fatigue G4 (number of patients) [5, 19]: 0 | Hyponatremia G2 (number of patients) [5, 19]: 0 | Hyponatremia G3 (number of patients) [5, 19]: 0 | Hyponatremia G4 (number of patients) [5, 19]: 0 | Lymphopenia G2 (number of patients) [5, 19]: 0 | Lymphopenia G3 (number of patients) [5, 19]: 0 | Lymphopenia G4 (number of patients) [5, 19]: 0 | Nausea/vomiting G2 (number of patients) [5, 19]: 0 | Nausea/vomiting G3 (number of patients) [5, 19]: 0 | AST/ALT G2 (number of patients) [5, 20]: 0 | Fatigue G4 (number of patients) [5, 20]: 0 | Hyponatremia G2 (number of patients) [5, 20]: 0 | Hyponatremia G3 (number of patients) [5, 20]: 0 | Hyponatremia G4 (number of patients) [5, 20]: 0 | Lymphopenia G2 (number of patients) [5, 20]: 0 | Lymphopenia G3 (number of patients) [5, 20]: 0 | Lymphopenia G4 (number of patients) [5, 20]: 0 | Nausea/vomiting G2 (number of patients) [5, 20]: 0 | Nausea/vomiting G3 (number of patients) [5, 20]: 0 | AST/ALT G2 (number of patients) [5, 21]: 1 | Fatigue G4 (number of patients) [5, 21]: 0 | Hyponatremia G2 (number of patients) [5, 21]: 0 | Hyponatremia G3 (number of patients) [5, 21]: 0 | Hyponatremia G4 (number of patients) [5, 21]: 0 | Lymphopenia G2 (number of patients) [5, 21]: 0 | Lymphopenia G3 (number of patients) [5, 21]: 0 | Lymphopenia G4 (number of patients) [5, 21]: 0 | Nausea/vomiting G2 (number of patients) [5, 21]: 0 | Nausea/vomiting G3 (number of patients) [5, 21]: 0 | AST/ALT G2 (number of patients) [5, 22]: 1 | Fatigue G4 (number of patients) [5, 22]: 0 | Hyponatremia G2 (number of patients) [5, 22]: 0 | Hyponatremia G3 (number of patients) [5, 22]: 1 | Hyponatremia G4 (number of patients) [5, 22]: 0 | Lymphopenia G2 (number of patients) [5, 22]: 0 | Lymphopenia G3 (number of patients) [5, 22]: 2 | Lymphopenia G4 (number of patients) [5, 22]: 0 | Nausea/vomiting G2 (number of patients) [5, 22]: 0 | Nausea/vomiting G3 (number of patients) [5, 22]: 0 | AST/ALT G2 (number of patients) [5, 23]: 0 | Fatigue G4 (number of patients) [5, 23]: 0 | Hyponatremia G2 (number of patients) [5, 23]: 0 | Hyponatremia G3 (number of patients) [5, 23]: 2 | Hyponatremia G4 (number of patients) [5, 23]: 0 | Lymphopenia G2 (number of patients) [5, 23]: 0 | Lymphopenia G3 (number of patients) [5, 23]: 0 | Lymphopenia G4 (number of patients) [5, 23]: 0 | Nausea/vomiting G2 (number of patients) [5, 23]: 1 | Nausea/vomiting G3 (number of patients) [5, 23]: 0 | maximum administered dose ([5]; exceeded the MTD): 930 mg/m^2 | DLT from safingol (principal DLT) ([5]; in combination with cisplatin): hepatic enzyme elevation | overall tolerability of the drug combination ([5]; in vivo): well tolerated with no major increase in toxicities over those of cisplatin alone | maximum tolerated dose (MTD) ([5]; safingol over 120 min with cisplatin 60 mg/m^2, every 3 weeks): 840 mg/m^2 | recommended phase 2 dose ([5]; with cisplatin 60 mg/m^2, every 3 weeks): 840 mg/m^2 | duration of stable disease ([6]; other patient with adrenal cortical cancer): 7.2 m | average duration of stable disease [6, 24]: 3.3 m | range of duration of stable disease [6, 24]: 1.8 – 7.2 m | average duration of stable disease ([6]; safingol + cisplatin, 6 patients, listed as S): 3.3 months | best response [6, 25]: stable disease | number of patients with stable disease [6, 25]: 6 | hepatic toxicity in mice [7]: increases in ALT and histological changes consistent with hepatocyte autophagy | safingol-associated toxicity ([8]; phase I study with doxorubicin): a single episode of grade 1 hemolysis | hepatic toxicity ([8]; safingol doses not exceeding 120 mg/m^2 with doxorubicin): no hepatic toxicity was observed | dose-limiting toxicity ([8]; safingol up to 120 mg/m^2 every three weeks with doxorubicin): no dose-limiting toxicity observed | effect on antitumor activity of cisplatin in xenografts [9]: can increase the antitumor activity of cisplatin without increasing toxicity | effect on S1P in plasma [10]: dose-dependent decreases; also recorded: significant decreases | effect on S1P in plasma ([10]; listed as S): dose-dependent reduction | time dependence of S1P levels ([10]; safingol 930 mg/m^2, p = 0.001): lower 4 hours post-treatment than at 1 hour post-treatment | decrease of S1P levels relative to pre-treatment ([10]; safingol doses of over 750 mg/m^2, p < 0.001): about half | Ki ([11]; SphK): 5 µM | Ki ([11]; competitive inhibitor of SphK): ~5 µM | cell death mechanism [12]: induces cell death by autophagy
